ABCG2 block: human ABCG2 inhibition, ABCB1 as counter-screen; Q9UNQ0; inhibition, % at 6.6 µM; IgMXP3 cells, JC-1 efflux, flow cytometry; hit rate 0.1% among 190,000; AID 1325;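 active means inhibition above 80%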;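 further: 0% = DMSO and 100% = nicardipine control wells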
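System: two drug-resistant human cell lines, ABCG2 and ABCB1; controls: nicardipine high and DMSO low controls; times: 10 min exposure at 25 °C with rotation, no wash; detection: flow cytometry of retained JC-1 fluorescence; read-out basis: percent efflux inhibition, scaled nicardipine 100% to DMSO 0%; doses: one concentration, 6.6 µM final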
RGS4-Gao reg: modulates binding of RGS4 to human Galphao; P09471; Multiplexed bead flow cytometry; actives lie on both sides; binding response (% of control), % at 10 µM; hit rate 0.33% among 220,000; in the data active means binding response below about 49% or above about 150%; inactive means in between;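 further: fluorescent Galphao activated with aluminum fluoride binding bead-coupled RGS4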
Target sequence (P09471 whole entry, looked up): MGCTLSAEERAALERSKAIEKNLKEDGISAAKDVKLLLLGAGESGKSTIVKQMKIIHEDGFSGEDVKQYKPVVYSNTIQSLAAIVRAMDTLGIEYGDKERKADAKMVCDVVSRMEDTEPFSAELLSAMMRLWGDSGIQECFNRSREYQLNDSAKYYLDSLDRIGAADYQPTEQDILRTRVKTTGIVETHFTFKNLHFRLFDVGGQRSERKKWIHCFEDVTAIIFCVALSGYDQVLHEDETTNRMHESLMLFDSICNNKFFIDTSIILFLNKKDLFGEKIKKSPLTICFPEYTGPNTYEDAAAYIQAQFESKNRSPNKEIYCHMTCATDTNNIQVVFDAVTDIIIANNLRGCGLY
RGS16-Gao: modulates binding between human RGS16 and Galphao | O15492+P09471 | bead-based flow cytometry RGS16-Galphao binding, fluorescence; actives lie on both sides | binding response (% of control), % at 10 µM | hit rate 0.38% among 220,000;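 further: Galphao activated by GDP with aluminum fluoride before binding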
Target sequence (O15492 whole entry, looked up): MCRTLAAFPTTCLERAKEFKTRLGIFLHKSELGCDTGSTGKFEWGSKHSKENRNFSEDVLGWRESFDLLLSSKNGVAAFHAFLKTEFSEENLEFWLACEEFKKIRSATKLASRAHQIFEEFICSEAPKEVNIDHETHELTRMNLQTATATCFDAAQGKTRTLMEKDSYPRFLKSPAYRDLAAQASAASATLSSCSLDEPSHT
Target sequence (P09471 whole entry, looked up): as the sequence (P09471 whole entry, looked up) above
RGS7-Gao: modulates binding of RGS7 to human Galphao | P09471 | Multiplexed bead flow cytometry; actives lie on both sides | binding response (% of control), % at 10 µM | hit rate 0.35% among 220,000; in the data active means binding response below about 49% or above about 150%; inconclusive means no clear call, values can overlap the other calls; inactive means in between;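 further: fluorescent Galphao held in activated GDP-AlF4 state binding bead-coupled RGS7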
ABCB1 block: blocks JC-1 efflux by human ABCB1 transporter; P08183; CCRF-Adr cells, flow cytometry; inhibition, % at 6.6 µM; AID 1326; hit rate 0.067% among 190,000; in the data active means inhibition above about 40%;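 further: 0% = vehicle and 100% = reference inhibitor; higher value means more JC-1 retained so stronger ABCB1 efflux block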
RGS8-Gao: regulators of human RGS8-Galphao interaction; P09471; multiplexed bead flow cytometry, RGS8-Galphao binding; actives lie on both sides; response (percent of control binding), % at 10 µM; hit rate 0.34% among 220,000; in the data active means response below about 60% or above about 140%; inactive means in between;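 further: Galphao activated as the GDP aluminium fluoride complex binding bead-coupled RGS8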
RGS-Gao: modulates binding between human RGS4 and Galphao; shares compounds with RGS16-Gao; multiplexed bead flow cytometry, RGS–Galpha-o binding; RGS4–Galpha-o binding response, % at 10 µM; hit rate 99% among 1,600;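 further: fluorescently labeled Galpha-o bound to GDP with aluminium fluoride binding biotinylated RGS beads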
Biotin-avidin: biotin-avidin bead binding disruption counter-screen; shares compounds with RGS16-Gao; streptavidin beads, fluorescein-biotin binding, flow cytometry; inhibition, % at 10 µM; 1,700 tested, under 10 active;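 active means inhibition above 50%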;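 further: median green fluorescence of gated singlet beads compared with DMSO control wells; 0% = DMSO wells and 100% = complete loss of bead fluorescence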
RGS8-Gao single: confirmation of regulators of human RGS8-Galphao interaction; shares compounds with RGS16-Gao; bead-based flow cytometry RGS8-Galphao binding, fluorescence; actives lie on both sides; binding response (% of control), % at 10 µM; hit rate 3% among 1,700; in the data active means binding response below about 72% or above about 130%; inactive means in between;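 further: Galphao activated as GDP AlF4 complex before binding bead RGS8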
RGS7-Gao single: confirmation of regulators of human RGS7-Galphao interaction; shares compounds with RGS16-Gao; bead-based flow cytometry RGS7-Galphao binding; actives lie on both sides; response (percent of control binding), % at 10 µM; hit rate 7.8% among 1,700; in the data active means response below about 75% or above about 130%; inactive means in between;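 further: fluorescent Galphao activated with GDP and aluminum fluoride binding bead-coupled RGS7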
RGS16-Gao conf: RGS16-Galphao interaction regulation, single point confirmation | response (% of control binding), % at 10 µM | bead-based flow cytometry, RGS16-Galphao binding; actives lie on both sides | shares compounds with RGS16-Gao | hit rate 4% among 1,700; in the data active means response below about 74% or above about 130%; inactive means in between;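 further: Galphao activated as the GDP aluminium fluoride complex binding bead-coupled RGS16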
RGS4-Gao confirm: confirmation of regulators of human RGS4-Galphao interaction; RGS4-Galphao binding, multiplexed bead flow cytometry; actives lie on both sides; hit rate 4% among 1,700; binding response (% of control), % at 10 µM; shares compounds with RGS16-Gao; in the data active means binding response below about 74% or above about 130%; inactive means in between
RGS19-Gao single: confirmation of regulators of human RGS19-Galphao interaction; shares compounds with RGS16-Gao; bead-based flow cytometry RGS19-Galphao binding; actives lie on both sides; response (percent of control binding), % at 10 µM; hit rate 5% among 1,700; AID 1841; in the data active means response below about 50% or above about 160%; inactive means in between;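 further: 100% = no compound control and 0% = blank background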
* marks the source's active call; other numbers are inactive results; i = inactive; ? = inconclusive; / = no result shown; [ ] = another dose, or the depositor's remark. A selection: hits, their analogues and other compounds. The true share with any hit is near 0.83%. Unless noted, how the calls were made is not given here.

SMILES | ABCG2 block | RGS4-Gao reg | RGS16-Gao | RGS7-Gao | ABCB1 block | RGS8-Gao | RGS-Gao | Biotin-avidin | RGS8-Gao single | RGS7-Gao single | RGS16-Gao conf | RGS4-Gao confirm | RGS19-Gao single
COc1ccc(C(=O)Nc2ccc(-c3ccc(C)o3)cc2)cc1S(=O)(=O)N1CCOCC1 | -2 | 100 | 103 | 107 | 0 | 99 | / | / | / | / | / | / | /
COc1ccc(C(=O)NCc2ccc3c(c2)cc(C)n3C)cc1OC | -1 | 99 | 117 | 103 | -1 | 105 | / | / | / | / | / | / | /
CCOC(=O)C1CCCN(C(=O)/C=C/c2cc(OC)c(OC)c(OC)c2)C1 (stereo not given) | -5 | 103 | 103 | 170*[activator] | -1 | 92 | 103* | 1 | 102 | 98 | 97 | 99 | 90
O=C(CN1CCOCC1)Nc1ccc(N2CCN(c3ccccc3)CC2)c(F)c1 | 4 | 101 | 100 | ? | 1 | 99 | / | / | / | / | / | / | /
COCCCNC(CC(=O)Nc1ccc(OC)cc1OC)C(=O)O (stereo not given) | 0 | / | / | / | 0 | / | / | 1 | 104 | 107 | 106 | 103 | 96
CN(C)C(=O)CSC1c2ccccc2C(=O)N1c1ccccc1 (stereo not given) | 2 | 23* | -8 | 15* | 0 | 9.1* | / | -2 | 104 | 98 | 107 | 101 | 113
Cc1ccsc1C1C2=C(CCCC2=O)Nc2ncnn21 (stereo not given) | 1 | 99 | 102 | 99 | 1 | 102 | / | / | / | / | / | / | /
CCOCC(=O)Nc1cccc(C(=O)OCC)c1 | 33 | 99 | 108 | 96 | 0 | 104 | / | / | / | / | / | / | /
CN=c1scc(C)n1/N=C/c1ccc(O)c(O)c1O | -1 | 64 | 30 | 53 | 0 | 48* | 64* | -2 | 71* | 57* | 64* | 77 | 29*
Cc1ccc(NC(=O)c2ccc(OCc3c(C)noc3C)cc2)cc1 | / | 23* | 27 | ? | / | 53* | / | 0 | 101 | 106 | 106 | 106 | 104
COc1ccc(OC)c2sc(NC(=O)C3=COCCO3)nc12 | 1 | 104 | 102 | 105 | 0 | 102 | / | / | / | / | / | / | /
CC(C)OC(=O)C1C(=O)CC(C)(O)C(C(=O)OC(C)C)C1c1ccccc1 (stereo not given) | 1 | 2.3* | -3.2* | 1.8* | 0 | 5.7* | / | -2 | 101 | 101 | 102 | 101 | 103
CN=c1scc(-c2cccs2)n1/N=C/c1ccc(O)c(O)c1O | -7 | 90 | 83 | 93 | -1 | 87 | / | / | / | / | / | / | /
CCc1ccc(S(=O)(=O)/N=C2/C=C(Sc3ncn[nH]3)C(=O)c3ccccc32)cc1 | -5 | 92 | 24* | 84 | 0 | 63 | 92* | / | / | / | / | / | /
NC[C@@]12CCCC1C1CCC2C1 (stereo not given in full) | 0 | / | / | / | 0 | / | / | 0 | 102 | 101 | 107 | 103 | 106
Cc1ccc2c(c1)cc(CN(Cc1ccco1)C(=O)COc1ccccc1)c1nnnn12 | 2 | 126 | 101 | 159*[activator] | 1 | 99 | 126* | 1 | 100 | 98 | 98 | 96 | 101
COC(=O)c1nc2n(n1)C(c1ccc(OC)c(OC)c1)C(C(=O)OC1CCCCC1)=C(C)N2 (stereo not given) | 4 | 82 | -38* | 88 | 3 | 88 | 82* | 1 | 103 | 100 | 97 | 102 | 93
CC1=NCCN1CCNC(=O)Nc1ccc(F)cc1 | / | 120 | 109 | ? | / | 113 | / | / | / | / | / | / | /
S=C(Nc1ccc2c(c1)OCO2)Nc1ccc2c(c1)OCO2 | 1 | 142 | 146 | 159*[activator] | 0 | 141*[activator] | 142* | 0 | 100 | 103 | 99 | 102 | 92
CCOC(=O)Cc1csc(N/C(=N/S(=O)(=O)c2cc(Br)ccc2OCC)c2ccccc2)n1 | -2 | 100 | 99 | 100 | 0 | 102 | / | / | / | / | / | / | /
CC(=O)Nc1ccccc1-c1nc2ccc(C(=O)N3CCN(c4cc(C)ccc4C)CC3)cc2[nH]c1=O | 1 | 111 | 110 | 168*[activator] | 0 | 102 | 111* | 10 | 99 | 74* | 86 | 84 | 59
CCOC(=O)c1ccc(NC(=O)C2(c3ccc(Cl)cc3)CCCC2)cc1 | 5 | 107 | 133 | 106 | 1 | 116 | / | / | / | / | / | / | /
O=S(=O)(Nc1ccc(S(=O)(=O)Nc2cccc3ccccc23)cc1)c1ccccc1 | 3 | 87 | 24 | 92 | 2 | 85 | / | / | / | / | / | / | /
COc1ccc(S(=O)(=O)Nc2ccc(O)c(Sc3ncn[nH]3)c2)cc1 | -1 | 104 | 114 | 109 | 0 | 104 | / | / | / | / | / | / | /
COc1ccc(-c2cn3c(C)c(C(=O)Nc4cccc(C)n4)sc3n2)cc1 | 2 | 110 | 105 | 181*[activator] | 0 | 97 | 110* | 0 | 93 | 95 | 89 | 90 | 91
SMILES | ABCG2 block | RGS4-Gao reg | RGS16-Gao | RGS7-Gao | ABCB1 block | RGS8-Gao | RGS-Gao | Biotin-avidin | RGS8-Gao single | RGS7-Gao single | RGS16-Gao conf | RGS4-Gao confirm | RGS19-Gao single
O=C(Nc1ccc([N+](=O)[O-])cc1)Nc1ccc(Cl)cc1F | 0 | 11* | -52 | -4.6* | 0 | 4.4* | / | 0 | 100 | 102 | 102 | 99 | 102
O=C(c1ccco1)N1CCN(S(=O)(=O)c2ccc(Cl)s2)CC1 | -1 | / | / | / | 0 | / | / | 1 | 98 | 98 | 98 | 95 | 94
CCS(=O)(=O)c1nc(S(=O)(=O)c2ccc(Cl)cc2)c(NCCOC)s1 | 1 | 101 | 102 | 103 | 0 | 104 | / | / | / | / | / | / | /
O=C(CCNS(=O)(=O)c1ccc(Cl)cc1)NCc1ccccn1 | 1 | 103 | 109 | 102 | 0 | 102 | / | / | / | / | / | / | /
COc1ccc(C2=NOC(C(=O)Nc3cccnc3Cl)C2)cc1 (stereo not given) | 0 | 100 | 105 | 99 | 0 | 104 | / | / | / | / | / | / | /
O=C(CSc1nnc(NC2CCCCC2)s1)NN1C(=O)NC2(CCCCC2)C1=O | 7 | 99 | 66 | 98 | 1 | 89 | / | / | / | / | / | / | /

High-throughput results from PubChem.
